Screening results: PubChem, several laboratories
In the library only some 2.2% were active in any assay of this set; here they are far more common.
HNF4A DNA FP – change in binding of human HNF4 alpha to DNA; activity change, % at 10 µM; 360,000 tested, 0.3% active; AID 1224865; P41235; HNF4a-FITC DNA binding, fluorescence polarization, 1 h; in the data active = activity change above about 30%, passing the limit was not always enough
Exocytosis inh – blocks lytic granule exocytosis. TALL-104 LAMP-1 surface exposure, flow cytometry; cells stimulated with thapsigargin and PMA. inhibition, % at 10 µM. 360,000 tested, 0.66% active. AID 651702;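 active = inhibition above about 55%, limit read from the data; inconclusive = no clear call, values can overlap the other calls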
CSN inh – blocks human CSN-mediated cullin deneddylation; inhibition, % at 12.5 µM; 360,000 tested, 0.38% active; Purified CSN, SCF-Nedd8-OG deneddylation, fluorescence polarization; Q92905;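 active = pattern-corrected inhibition above about 35%, with an unprinted fluorescence ratio check between 0.5 and 1.5, limit read from the data, passing the limit was not always enough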;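 note: 0% = enzyme with substrate and 100% = substrate without enzyme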
Target sequence (Q92905 whole entry, looked up, one chain of several): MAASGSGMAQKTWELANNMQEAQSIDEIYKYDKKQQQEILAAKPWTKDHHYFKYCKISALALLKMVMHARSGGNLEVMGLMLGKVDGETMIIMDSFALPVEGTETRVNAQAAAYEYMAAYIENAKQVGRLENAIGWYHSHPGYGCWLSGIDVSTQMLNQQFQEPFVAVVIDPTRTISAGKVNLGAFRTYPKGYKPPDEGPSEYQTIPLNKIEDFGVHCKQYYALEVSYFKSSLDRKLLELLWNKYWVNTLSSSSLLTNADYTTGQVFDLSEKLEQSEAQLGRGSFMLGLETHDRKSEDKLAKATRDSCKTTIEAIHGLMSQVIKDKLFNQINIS
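test system = HEK293T-derived human Csn5 enzyme | amount = 0.24 nM Csn5 enzyme, final concentration | medium = Tris/NaCl/DTT buffer, pH 7.5 | schedule = 90 min reaction at room temperature | signal = FP | evaluation = inhibition of Csn5 cleavage, % | compound dosing = single dose of 12.5 µM compound with 0.25% DMSO | probe or stimulus = 10 nM SCFSkp2-Nedd8OG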
Myeloid diff 2 – myeloid differentiation induction | AID 624256 | 360,000 tested, 1% active | calls only at 10 µM | ER-HoxA9 myeloid progenitors, lysozyme-GFP differentiation, flow cytometry;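 active = normalized GFP-positive differentiation at or above the plate's own cutoff, the solvent-only control mean plus 3 SD; inconclusive = no clear call, values can overlap the other calls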;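 note: cells exposed to compound for four days before flow analysis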
* hit, by the source's call; i = inactive; ? = inconclusive; · = not tested or not shown; + = active, no number.

SMILES	HNF4A DNA FP	Exocytosis inh	CSN inh	Myeloid diff 2
O=C(NC1CC1)C1CC(=O)N(c2cccc(Cl)c2)C1 (centres undefined)	-0.3	-0.5	-5.7	+
COc1ccc2cc1Oc1ccc(cc1)CC1c3c(cc(OC)c4c3Oc3cc5c(cc3O4)CCNC5C2)CCN1C (centres undefined)	99.7*	17.6	3.7	+
O=S1(=O)N=C(N(CCO)/N=C/C=C/c2ccccc2)c2ccccc21	0.8	4.6	-5.5	+
O=C(CSc1nc2c(cnn2-c2ccccc2)c(=O)[nH]1)c1ccc(Cl)cc1	-39.9	-7.7	88.4*	i
Cc1occc1C(=O)N(C)CC1CCCN(CCc2ccc(Cl)cc2)C1 (centres undefined)	-0.6	5.1	1.9	i
c1ccc(CNc2ncnc3sc4c(c23)CCCC4)nc1	3.0	8.8	-1.0	i
Cc1nc2sccn2c(=O)c1S(=O)(=O)N1CCN(c2cccc(Cl)c2)CC1	5.4	0.6	-1.2	i
CC(OC(=O)C1CCC1)C(=O)Nc1cc(Cl)cc(Cl)c1 (centres undefined)	-3.8	-4.3	2.1	i
NC(=O)c1ccccc1NC(=O)c1cccc(C(=O)Nc2ccccc2C(N)=O)n1	3.2	4.2	35.2*	i
CC(=O)Nc1ccc(-c2ccnc3c2CC(C(=O)Nc2cccc(Oc4ccccc4)c2)O3)cc1 (centres undefined)	0.4	1.8	2.0	i
CN1C2CCC1/C(=C\c1ccc(F)cc1)C(=O)/C2=C/c1ccc(F)cc1	-0.5	-1.0	3.6	?
CCN(CC)CCN1C(=O)/C(=C\c2ccc(Cl)c([N+](=O)[O-])c2)SC1=Nc1ccc(OC)cc1	0.3	92.7*	0.2	·
CC1(C(=O)Nc2ccc3[nH]ncc3c2)CCN1C(=O)CC(c1ccccc1)c1ccccc1 (centres undefined)	1.1	8.8	5.4	i
Cc1cccc(C)c1NC(=O)NCCSc1snnc1C	-1.7	-4.3	35.5*	i
O=C(NNC(=O)C1CC(=O)N(Cc2ccccc2)C1)c1ccc(F)cc1 (centres undefined)	-2.0	4.6	-6.6	i
Cc1c(C)c2ccc(O[C@@H]3O[C@H](CO)[C@H](O)[C@H](O)[C@H]3O)cc2oc1=O	-2.1	4.5	-1.4	+
O=C(NCc1ccccc1)C1C(=O)Nc2ccccc2C(=O)N1Cc1ccccc1 (centres undefined)	-2.1	-4.0	-2.2	i
COc1ccc(C(=O)NCc2nnc(SCC(=O)c3ccccc3)n2C)cc1OC	1.3	-12.2	2.5	i
COc1nc(Nc2nc3ccccc3c(=O)[nH]2)nc2ccc(C)cc12	275.2*	-3.6	7.8	·
O=C(CC12CC3CC(CC(Br)(C3)C1)C2)NC1CCCC1	0.0	-11.4	-2.1	i
COc1ccccc1N1CCN(c2cc(=O)n(Cc3ccc(F)cc3)c(=O)[nH]2)CC1	5.3	10.8	1.6	+
Cc1ccc(NC(=O)c2cc(-c3ccco3)nc3ccccc23)cc1S(=O)(=O)N1CCOCC1	-23.9	-2.8	37.4*	i
Cc1ccc(NS(=O)(=O)c2ccc(NC(=O)N3CCCCC3)cc2)cc1	-4.0	13.6	4.6	i
O=[N+]([O-])c1c(Nc2ccccc2O)cc(Cl)c2nonc12	0.8	60.6*	4.9	?
O=[N+]([O-])c1ccc2c3n([n+]([O-])c2c1)CCN=C3c1ccc(Cl)cc1	14.8	77.9*	8.1	?
SMILES	HNF4A DNA FP	Exocytosis inh	CSN inh	Myeloid diff 2
Cc1nc(/N=C\c2ccc(N(C)C)cc2)sc1C	11.5	6.7	-1.2	+
COC(=O)c1sccc1-n1cccc1C(=O)C(=O)N1CCOCC1	39.7*	-0.5	-8.2	i
Fc1ccccc1NC(=S)NCCc1cccc(Cl)c1	-2.9	11.5	3.7	i
NS(=O)(=O)c1ccc(NC(=O)COC(=O)c2ccc(S(=O)(=O)N3CCOCC3)cc2)cc1	-0.9	-9.1	-0.9	i
NC1(C(=O)O)CCCCC1c1ccccc1 (centres undefined)	-1.1	2.1	1.4	i
COC(=O)C1=C(C(=O)OC)[C@]2([C@H]3CCCCN[C@@H](Cc4ccccc4)C(=O)N3Cc3ccccc3)C=C[C@H]1O2	5.2	-3.5	1.7	i
COC(=O)c1ccc(N2C(c3cccc(OC)c3)=Cc3ccc(F)cc3C2c2c(C)[nH]c3ccccc23)cc1 (centres undefined)	3.4	5.5	-2.5	i
CC1(C)Cc2c(c(=S)nc(-c3ccccc3)n2CCCN2CCOCC2)CO1	-2.3	2.5	37.2*	·
O=C1NC(=S)SC1=Cc1ccccc1Cl	19.9	2.0	4.5	i
CCOC(=O)C1=C(O)c2ccccc2C(=O)/C1=C\c1ccc(CC)cc1	-0.6	101.5*	2.3	+
COC(=O)[C@@H](Cc1c[nH]c2ccccc12)NC(=O)CCC(=O)c1ccc(Br)cc1	0.0	-5.7	0.1	i
CN1CCN(c2ccc(C(=O)c3cn(-c4ccc(F)c(Cl)c4)nn3)cc2)CC1	7.3	18.1	1.7	?
CC(C)n1c(SCC(=O)N2c3ccccc3Sc3ccccc32)nc2c1c(=O)n(C)c(=O)n2C	-5.3	2.7	-0.7	+
CCN1CCN(Cc2c(O)ccc3c(=O)c(-c4ccccc4OC)coc23)CC1	0.8	-3.2	6.0	i
Cc1c(NC(=O)COC(=O)c2cc(-c3ccc(-c4ccccc4)cc3)nc3ccccc23)c(=O)n(-c2ccccc2)n1C	-5.3	2.1	22.8	+
COc1ccc(Cl)cc1NC(=O)CCCn1c(=O)c2cccn2c2cccnc21	3.1	-3.4	1.7	i
O=C(CN1C2CCCC1CC(NC(=O)C1CCCCC1)C2)Nc1ccccc1C(F)(F)F (centres undefined)	-3.1	11.8	1.5	+
CCOc1ccc(NC(=O)CCNS(=O)(=O)c2ccc3c(c2)CC(C)N3C(C)=O)cc1 (centres undefined)	-2.0	-1.5	2.8	i
CN(CC(=O)Nc1ccc(F)c(F)c1F)C(=O)c1ccc2c(c1)S(=O)(=O)N=C1CCCCCN12	0.1	-3.7	-3.0	i
COC(=O)[C@H]1[C@H]2C[C@@H]3c4[nH]c5cc(OC)ccc5c4CCN3C[C@H]2C[C@@H](OC(=O)c2cc(OC)c(OC)c(OC)c2)[C@@H]1OC	10.8	4.5	1.7	i
COc1nc(N)nc2nc[nH]c12	3.0	-0.1	2.6	i
O=C(NCC(F)(F)F)c1ccc(S(=O)(=O)Nc2ccccc2N2CCCC2)cc1	26.6	-3.1	72.6*	i
CCc1ccc(OCC(=O)Nc2ccc3c(c2)OCCO3)cc1	0.5	-2.8	-1.3	i
COc1cccc2[nH]c3c(N4CCCCC4)ncnc3c12	0.3	69.4*	-5.9	i
N#C/C(=C\C1=C(N2CCOCC2)C(=C\c2ccc(Cl)cc2)/CC1)C(=O)Nc1ccccc1F	27.7	1.2	16.6	+
SMILES	HNF4A DNA FP	Exocytosis inh	CSN inh	Myeloid diff 2
CC(C)C[C@H]1CN([C@@H](Cc2ccccc2)CN2CCC[C@@H]2CN2C(=O)C(=O)NC[C@@H]2Cc2ccc(O)cc2)C(=O)C(=O)N1CC1CCCCCC1	2.5	-2.0	36.6*	i
COc1ccccc1OCCCOc1ccc(C)cc1Br	-0.1	-6.6	-2.5	i
CCOC(=O)C1=CCC(C(C)(C)C)N(S(=O)(=O)c2ccc(C)cc2)C1 (centres undefined)	-1.4	-2.8	110.3*	i
CC(OC(=O)C1CC1)C(=O)Nc1cc(Cl)cc(Cl)c1 (centres undefined)	1.1	-1.3	0.7	+
CCOC(=O)C1CCN(c2ncnc3c2[nH]c2cccc(OC)c23)CC1	-0.1	2.3	-1.9	i
CCOC(=O)C1=C(O)/C(=C/c2ccc(-c3ccccc3C(=O)O)o2)SC1=Nc1ccc(C)cc1	58.1*	14.2	50.2*	i
